Data as given in ChEMBL document CHEMBL3351538, “Complete stereochemistry and preliminary structure-activity relationship of rakicidin A, a hypoxia-selective cytotoxin from Micromonospora sp” (J Nat Prod, 2014).

Key:
[1] = Cytotoxicity against human HCT8 cells under hypoxic condition […] by crystal violet method; format: functional, cell-based; conditions: HCT-8
Method in brief: (§1)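 HCT-8 or PANC-1 cells seeded at 2 × 10^4 per well in duplicate plates and preincubated 24 h to adhere. Serially diluted samples added, then cultures held 2 d either normoxic (5% CO2) or hypoxic (1% O2, modular chamber with oxygen indicator). Viability read by crystal violet staining under normoxic conditions.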

HCT-8 = experiment: Selectivity index, ratio of IC50 for human HCT8 cells under normoxic condition to IC50 for human HCT8 cells under hypoxic condition; format: functional
[2] = Cytotoxicity against human PANC1 cells under hypoxic condition […] by crystal violet method; format: functional, cell-based; conditions: PANC-1; method in brief: as §1
[3] = Cytotoxicity against human HCT8 cells under normoxic condition after 2 days by crystal violet method; conditions: HCT-8, 2 d
[4] = Cytotoxicity against human PANC1 cells under normoxic condition after 2 days by crystal violet method; conditions: PANC-1, 2 d
PANC-1 = experiment: Selectivity index, ratio of IC50 for human PANC1 cells under normoxic condition to IC50 for human PANC1 cells under hypoxic condition; format: functional

Compound | IC50 [1] [µM] | Ratio IC50 (HCT-8) | IC50 [2] [µM] | IC50 [3] [µM] | IC50 [4] [µM] | Ratio IC50 (PANC-1)
CC(C)CCCCCCCCCCC[C@@H](C)[C@H](O)[C@H](C)C(=O)NC(C)CCC(=O)N(C)CC(=O)N[C@@H](C(=O)O)[C@@H](O)C(N)=O (stereo not given in full) | 63.4 | 0.54 | > 80 | 33.9 | 27.4 | 
COc1cccc2c1C(=O)c1c(O)c3c(c(O)c1C2=O)C[C@@](O)(C(=O)CO)C[C@@H]3O[C@H]1C[C@H](N)[C@H](O)[C@H](C)O1 [DOXORUBICIN] | 19.6 | 0.12 | 5.4 | 2.4 | 1.1 | 0.21
C=C1/C=C/C(=O)N(C)CC(=O)N[C@H]([C@@H](O)C(N)=O)C(=O)O[C@@H]([C@H](C)CCCCCCCCCCCCCC(C)C)[C@H](C)C(=O)N1 | 1.8 | 5.2 | 4.7 | 9.4 | 17.9 | 3.8
CC(C)CCCCCCCCCCC[C@@H](C)[C@@H]1OC(=O)[C@@H]([C@@H](O)C(N)=O)NC(=O)CN(C)C(=O)CCC(C)NC(=O)[C@H]1C (stereo not given in full) | 6.5 | 4.3 | 75.4 | 27.7 | 19.3 | 0.26
C=C1/C=C/C(=O)N(C)CC(=O)N[C@H]([C@@H](O)C(N)=O)C(=O)O[C@@H]([C@H](C)CCCCCCCCCCCC(C)C)[C@H](C)C(=O)N1 | 0.3 | 12.8 | 0.37 | 3.9 | 2.3 | 6.3
C=C1/C=C/C(=O)N(C)CC(=O)NC(C(O)C(N)=O)C(=O)OC(C(C)CCCCCCCCCCCCC(C)C)C(C)C(=O)N1 (stereo not given) | 0.21 | 10 | 0.71 | 2.1 | 3.1 | 4.3
